≈ marks a conversion by molar mass, not a printed value. Where “and” joins values, the source holds several entries; their conditions need not be identical. Identical values can stand only once. Blank lines part the entries; values can stand above or below the compound they belong to.
Tests used:
[1] = Toxicity in HUVEC cell lysates.; format: cell-based, Lysate; conditions: human
[2] = target: T1, Intercellular adhesion molecule 1 (Homo sapiens, UniProt P05362); assay: In vitro inhibitory potency compared to TNF-alpha induced Intercellular adhesion molecule-1 in human endothelial cells (ELISA assay); format: cell-based, Endothelial cell
T1 sequence (P05362 whole entry): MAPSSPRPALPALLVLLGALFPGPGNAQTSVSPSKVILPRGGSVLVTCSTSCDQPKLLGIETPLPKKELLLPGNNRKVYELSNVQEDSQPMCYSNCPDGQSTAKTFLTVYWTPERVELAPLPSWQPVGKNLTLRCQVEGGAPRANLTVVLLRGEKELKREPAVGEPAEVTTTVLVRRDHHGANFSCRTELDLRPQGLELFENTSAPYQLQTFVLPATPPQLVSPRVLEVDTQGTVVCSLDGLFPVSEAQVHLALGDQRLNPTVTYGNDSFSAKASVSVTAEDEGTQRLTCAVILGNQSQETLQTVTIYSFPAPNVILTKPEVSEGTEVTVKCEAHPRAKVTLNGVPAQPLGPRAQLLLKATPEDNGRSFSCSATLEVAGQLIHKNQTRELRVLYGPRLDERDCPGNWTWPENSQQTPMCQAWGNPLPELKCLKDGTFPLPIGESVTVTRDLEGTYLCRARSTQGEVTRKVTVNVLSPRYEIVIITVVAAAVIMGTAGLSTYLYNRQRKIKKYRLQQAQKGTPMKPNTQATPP
Summary of the method: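 Primary HUVECs seeded at 5 × 10^4 cells/mL in EBM/2% FBS with supplements. After 24 h of compound at 37 °C, TNFα was added to 5 ng/mL final for 6 h at 37 °C. Cell-surface ICAM-1 was detected with a mouse monoclonal antibody, then HRP anti-mouse IgG and OPD, with absorbance at 490 nm. Triplicate determinations.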

[3] = target: T1, Intercellular adhesion molecule 1; assay: Inhibition of intercellular adhesion molecule-1 (ICAM1) in human endothelial cells; format: cell-based, Endothelial cell
Summary of the method: (§1)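 Whole-cell ELISA on primary HUVECs plated at 5 × 10^4 cells/mL in EBM/2% FBS with growth supplements. Compound preincubated 24 h at 37 °C, then inducer added (TNFα at 5 ng/mL final, or IL-1β or PMA in its place) for 6 h at 37 °C. Mouse monoclonal anti-E-selectin, anti-ICAM-1 or anti-VCAM-1 was applied overnight at 4 °C, then HRP anti-mouse IgG. Detection with OPD, A490. Triplicate assays.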

[4] = target: T1, Intercellular adhesion molecule 1; assay: In vitro inhibitory potency compared to PMA induced Intercellular adhesion molecule-1 in human endothelial cells (ELISA assay); format: cell-based, Endothelial cell; summary of the method: as §1
[5] = target: T2, E-selectin (Homo sapiens) (UniProt P16581); assay: In vitro inhibitory potency compared to PMA induced Selectin E expression in human endothelial cells (ELISA assay) at 1 uM; format: cell-based; conditions: Endothelial cell
T2 sequence (whole entry): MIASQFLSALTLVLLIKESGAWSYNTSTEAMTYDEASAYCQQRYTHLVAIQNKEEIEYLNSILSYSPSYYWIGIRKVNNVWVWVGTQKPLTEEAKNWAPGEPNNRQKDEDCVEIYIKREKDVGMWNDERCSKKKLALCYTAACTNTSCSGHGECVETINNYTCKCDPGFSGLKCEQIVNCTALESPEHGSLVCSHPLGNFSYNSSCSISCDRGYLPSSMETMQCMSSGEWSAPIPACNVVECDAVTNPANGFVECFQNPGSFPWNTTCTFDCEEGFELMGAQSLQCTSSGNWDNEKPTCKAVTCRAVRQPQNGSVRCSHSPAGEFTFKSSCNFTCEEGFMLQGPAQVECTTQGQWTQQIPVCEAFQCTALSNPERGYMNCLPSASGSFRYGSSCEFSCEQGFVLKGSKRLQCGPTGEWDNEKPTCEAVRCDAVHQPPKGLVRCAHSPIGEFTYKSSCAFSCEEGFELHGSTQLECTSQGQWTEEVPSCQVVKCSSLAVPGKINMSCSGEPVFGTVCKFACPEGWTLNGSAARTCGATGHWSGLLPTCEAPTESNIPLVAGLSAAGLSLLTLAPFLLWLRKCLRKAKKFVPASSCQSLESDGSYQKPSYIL
Summary of the method: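 HUVEC whole-cell ELISA with PMA substituted for TNFα as inducer. Compound preincubated 24 h at 37 °C, then 6 h induction at 37 °C. E-selectin detected with mouse monoclonal antibody and HRP anti-mouse IgG, OPD development, A490. Value given as percent inhibition at a single concentration of 1 µM.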

[6] = target: T3, E-selectin (Homo sapiens, UniProt P16581); assay: Inhibition of selectin E in human endothelial cells; format: cell-based, Endothelial cell; summary of the method: as §1
T3 sequence (P16581 whole entry): T2 sequence (whole entry)

[7] = target: T3, E-selectin; assay: In vitro inhibitory potency compared to IL1-beta induced Selectin E in human endothelial cells (ELISA assay); format: cell-based, Endothelial cell; summary of the method: as §1
[8] = target: T3, E-selectin; assay: In vitro inhibitory potency compared to TNF-alpha induced Selectin E expression in human endothelial cells (ELISA assay); format: cell-based, Endothelial cell; summary of the method: as §1
[9] = test system: Mus musculus; assay: Efficacy in serum sICAM-1 at 30 mg/kg of oral dosing in an inhaled allergen-induced cell influx in 6 mice.; format: functional
Summary of the method: (§2)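 Mouse inhaled-allergen model. Compounds or vehicle (0.2% methylcellulose) given orally 18 h and 1 h before the first of two allergen inhalations. Lungs lavaged 24-27 h after the first inhalation. Read-outs were lavage cell count (no./µL), neutrophil and eosinophil percentages, and soluble ICAM-1 in serum and BAL 24 h after antigen. Values are mean ± SE.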

[10] = test system: Mus musculus; assay: Efficacy in serum sICAM-1 at 3 mg/kg of oral dosing in an inhaled allergen-induced cell influx in 7 mice.; format: functional; summary of the method: as §2
[11] = test system: Mus musculus; assay: % Efficacy in eosinophils at 0.3 mg/kg of oral dosing in an inhaled allergen-induced cell influx in 7 mice.; format: functional, Eosinophil; summary of the method: as §2
[12] = test system: Mus musculus; assay: % Efficacy in eosinophils at 30 mg/kg of oral dosing in an inhaled allergen-induced cell influx in 6 mice.; format: functional, Eosinophil; summary of the method: as §2
[13] = test system: Mus musculus; assay: % Efficacy in eosinophils at 3 mg/kg of oral dosing in an inhaled allergen-induced cell influx in 7 mice.; format: functional, Eosinophil; summary of the method: as §2
[14] = test system: Mus musculus; assay: % Efficacy in neutrophils at 0.3 mg/kg of oral dosing in an inhaled allergen-induced cell influx in 7 mice.; format: functional; summary of the method: as §2
[15] = test system: Mus musculus; assay: % Efficacy in neutrophils at 30 mg/kg of oral dosing in an inhaled allergen-induced cell influx in 6 mice.; format: functional; summary of the method: as §2
[16] = test system: Mus musculus; assay: % Efficacy in neutrophils at 3 mg/kg of oral dosing in an inhaled allergen-induced cell influx in 7 mice.; format: functional; summary of the method: as §2
[17] = test system: Mus musculus; assay: Efficacy in lBAL sICAM-1 at 0.3 mg/kg of oral dosing in an inhaled allergen-induced cell influx in 7 mice.; format: functional; summary of the method: as §2
[18] = test system: Mus musculus; assay: Efficacy in lBAL sICAM-1 at 30 mg/kg of oral dosing in an inhaled allergen-induced cell influx in 6 mice.; format: functional; summary of the method: as §2
[19] = test system: Mus musculus; assay: Efficacy in lBAL sICAM-1 at 3 mg/kg of oral dosing in an inhaled allergen-induced cell influx in 7 mice.; format: functional; summary of the method: as §2
[20] = test system: Mus musculus; assay: Efficacy in lavage cells at 0.3 mg/kg of oral dosing in an inhaled allergen-induced cell influx in 7 mice.; format: functional; summary of the method: as §2
[21] = test system: Mus musculus; assay: Efficacy in lavage cells at 3 mg/kg of oral dosing in an inhaled allergen-induced cell influx in 7 mice.; format: functional; summary of the method: as §2
[22] = test system: Mus musculus; assay: Efficacy in serum sICAM-1 at 0.3 mg/kg of oral dosing in an inhaled allergen-induced cell influx in 7 mice.; format: functional; summary of the method: as §2
[23] = Solubility in pH 7.4 buffer.; format: physicochemical
[24] = target: T1, Intercellular adhesion molecule 1; assay: In vitro inhibitory potency compared to IL1-beta induced Intercellular adhesion molecule-1 in human endothelial cells (ELISA assay); format: cell-based, Endothelial cell
Summary of the method: (§3)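 Primary HUVECs seeded at 5 × 10^4 cells/mL in EBM/2% FBS with EGF, bovine brain extract and gentamicin. Compound added next day for 24 h at 37 °C, then inducer (IL-1β or PMA, level not stated) for 6 h at 37 °C. Whole-cell ELISA used mouse monoclonal anti-ICAM-1 or anti-VCAM-1, HRP donkey anti-mouse IgG and OPD, read at 490 nm. Run in triplicate.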

[25] = Toxicity in HUVEC cell lysates; format: cell-based, Lysate; conditions: human
Summary of the method: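 Primary HUVECs were plated at 5 × 10^4 cells/mL in EBM/2% FBS with human EGF, bovine brain extract and gentamicin. The next day, compounds were added, at up to 100 µM. TNFα was then added as in the cell ELISA. About 24 h after compound addition, MTS reagent was added, cells were incubated a further 2 h at 37 °C, and absorbance was read at 490 nm.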

[26] = target: T1, Intercellular adhesion molecule 1; assay: In vitro inhibitory potency compared to TNF-alpha induced Intercellular adhesion molecule-1 expression in human endothelial cells (ELISA assay); format: cell-based, Endothelial cell
Summary of the method: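 Primary HUVECs plated at 5 × 10^4 cells/mL in EBM/2% FBS with growth supplements; next day compound added, 24 h at 37 °C, then TNFα to 5 ng/mL final, 6 h at 37 °C. Cell ELISA: mouse monoclonal anti-ICAM-1 overnight at 4 °C, HRP donkey anti-mouse IgG, OPD, absorbance 490 nm; triplicate assay.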

[27] = target: T1, Intercellular adhesion molecule 1; assay: In vitro inhibitory potency compared to IL1-beta induced Intercellular adhesion molecule-1 expression in human endothelial cells (ELISA assay); format: cell-based, Endothelial cell
Summary of the method: (§4)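 Primary HUVECs plated at 5 × 10^4 cells/mL in EBM/2% FBS with growth supplements; next day compound added, 24 h at 37 °C, then IL-1β substituted for TNFα as inducer, 6 h at 37 °C. Cell ELISA: mouse monoclonal anti-ICAM-1 or anti-E-selectin (ELAM-1) overnight at 4 °C, HRP donkey anti-mouse IgG, OPD, absorbance 490 nm.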

[28] = target: T1, Intercellular adhesion molecule 1; assay: In vitro inhibitory potency compared to PMA induced Intercellular adhesion molecule-1 expression in human endothelial cells (ELISA assay); format: cell-based, Endothelial cell; summary of the method: as §3
[29] = target: T3, E-selectin; assay: In vitro inhibitory potency compared to IL1-beta induced Selectin E expression in human endothelial cells (ELISA assay); format: cell-based, Endothelial cell; summary of the method: as §4
[30] = target: T4, Vascular cell adhesion protein 1 (Homo sapiens) (UniProt P19320); conditions: Endothelial cell
T4 sequence (whole entry): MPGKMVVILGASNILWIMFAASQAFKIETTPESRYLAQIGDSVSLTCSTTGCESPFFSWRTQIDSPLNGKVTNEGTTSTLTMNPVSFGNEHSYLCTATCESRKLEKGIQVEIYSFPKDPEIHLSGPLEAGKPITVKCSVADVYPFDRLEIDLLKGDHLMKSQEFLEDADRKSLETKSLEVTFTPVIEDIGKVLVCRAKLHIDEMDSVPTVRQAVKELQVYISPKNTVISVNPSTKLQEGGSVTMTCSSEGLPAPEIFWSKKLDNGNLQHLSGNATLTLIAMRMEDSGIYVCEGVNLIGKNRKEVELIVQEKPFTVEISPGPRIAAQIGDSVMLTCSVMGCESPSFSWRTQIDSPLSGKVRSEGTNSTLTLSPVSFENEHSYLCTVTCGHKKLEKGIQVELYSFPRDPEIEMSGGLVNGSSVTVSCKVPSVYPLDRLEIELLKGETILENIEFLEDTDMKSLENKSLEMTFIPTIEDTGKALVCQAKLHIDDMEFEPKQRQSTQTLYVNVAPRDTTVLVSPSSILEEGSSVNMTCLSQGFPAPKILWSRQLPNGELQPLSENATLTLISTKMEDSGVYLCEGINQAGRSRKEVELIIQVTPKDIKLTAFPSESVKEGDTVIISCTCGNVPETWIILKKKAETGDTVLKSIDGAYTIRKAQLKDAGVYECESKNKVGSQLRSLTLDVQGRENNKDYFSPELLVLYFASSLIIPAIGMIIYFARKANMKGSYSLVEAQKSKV

[31] = Inhibition of selectin E in human endothelial cells; conditions: endothelial cell
[32] = Inhibition of intercellular adhesion molecule-1 (ICAM1) in human endothelial cells; conditions: endothelial cell

IC50 [2]: 3 nM
IC50 [3]: 5 nM
IC50 [4]: 6 nM
inhibition [5]: 48%
IC50 [6]: 4 nM
IC50 [7]: 6 nM
IC50 [8]: 4 nM
solubility [23]: 0.46 µg/mL (≈ 1.32 µM)
IC50 [24]: 3 nM
SMILES: NC(=O)c1cc2c(Oc3ccc(Br)cc3)cncc2s1
IC50 [1]: > 100 µM
Efficacy [9]: 18.8 µg/mL and 18.5 µg/mL
Efficacy [10]: 21.3 µg/mL
Efficacy [11]: 19%
Efficacy [12]: 8% and 9%
Efficacy [13]: 14%
Efficacy [14]: 44%
Efficacy [15]: 38% and 57%
Efficacy [16]: 60%
Efficacy [17]: 2.67 µg/mL
Efficacy [18]: 1.74 µg/mL and 1.99 µg/mL
Efficacy [19]: 2.68 µg/mL
Efficacy [20]: 282 number ul-1
Efficacy [21]: 319 number ul-1
Efficacy [22]: 20.7 µg/mL

IC50 [26]: 15 nM
IC50 [27]: 10 nM
IC50 [28]: 30 nM
inhibition [5]: 44%
IC50 [29]: 25 nM
IC50 [8]: 15 nM
Inhibition at 1uM [30]: 45%
IC50 [31]: 20 nM
IC50 [32]: 25 nM
SMILES: Cc1ccc(Sc2cncc3sc(C(N)=O)cc23)cc1
IC50 [25]: 152 µM

Source: ChEMBL document CHEMBL1134459 (J Med Chem, 2001)
